Assay results published in ChEMBL document CHEMBL4706633, “Design, Synthesis, and Biological Evaluation of a Series of Oxazolone Carboxamides as a Novel Class of Acid Ceramidase Inhibitors” (J Med Chem, 2020).
Calls of active or inactive are those of the source. The calls are words filed in the database; no cut-off is given here.

Tests used:
[1] = target: T1, Acid ceramidase (Homo sapiens) (UniProt Q13510); assay: Inhibition of acid ceramidase in human SH-SY5Y cells assessed as reduction in sphingolipid levels at 10 uM incubated for 1 to 6 hrs by LC-MS analysis; format: cell-based; conditions: time 1-6 hrs, TDE = time-dependent effect
T1 sequence (whole entry): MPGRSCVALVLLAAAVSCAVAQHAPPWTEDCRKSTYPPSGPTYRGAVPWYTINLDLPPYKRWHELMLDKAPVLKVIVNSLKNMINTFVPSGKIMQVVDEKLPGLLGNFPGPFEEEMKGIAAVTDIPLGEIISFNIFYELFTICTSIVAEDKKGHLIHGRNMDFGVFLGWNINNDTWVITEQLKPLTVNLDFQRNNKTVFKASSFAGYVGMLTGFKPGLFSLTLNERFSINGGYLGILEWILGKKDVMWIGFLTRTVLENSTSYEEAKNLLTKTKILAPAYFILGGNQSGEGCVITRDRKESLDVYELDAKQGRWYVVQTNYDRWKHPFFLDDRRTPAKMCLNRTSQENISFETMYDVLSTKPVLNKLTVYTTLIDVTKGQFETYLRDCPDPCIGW
Method in brief: (§1)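 SH-SY5Y neuroblastoma cultures were treated at 10 μM for 1, 3 or 6 h. Intracellular sphingolipids (Cer, So, SM, HexCer) were then identified and quantified by LC/MS.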

[2] = AUC in C57BL/6 mouse at 3 mg/kg, iv measured up to 4 hrs by LC/MS-MS analysis; format: ADME, organism-based; parameters: route intravenous, dose 3 mg/kg, time <=4; conditions: in vivo
[3] = Volume of distribution at steady state in C57BL/6 mouse at 3 mg/kg, iv measured up to 4 hrs by LC/MS-MS analysis; format: ADME, organism-based; conditions: in vivo
Method in brief: (§2)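 C57BL/6 mice were dosed intravenously at 3 mg/kg or orally at 10 mg/kg. Plasma PK parameters were derived per route: clearance, Vdss and t1/2 after i.v. dosing, and tmax, Cmax, t1/2 and AUC after oral dosing. Oral bioavailability F was estimated from the oral and i.v. exposures.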

[4] = Clearance in C57BL/6 mouse at 10 mg/kg, po measured up to 4 hrs by LC/MS-MS analysis; format: ADME, organism-based; conditions: in vivo
SH-SY5Y [5] = assay: Effect on SM (d18:1/16:0) levels in human SH-SY5Y cells at 10 uM incubated for 1 to 6 hrs by LC-MS analysis; format: functional, cell-based; conditions: time 1-6 hrs; method in brief: as §1
SH-SY5Y [6] = assay: Effect on HexCer (d18:1/16:0) levels in human SH-SY5Y cells at 1 to 10 uM incubated for 3 hrs by LC-MS analysis; format: functional, cell-based; conditions: dose 1-10 µM
Method in brief: (§3)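 SH-SY5Y human neuroblastoma cells were exposed for 3 h at 1, 2.5, 5 or 10 μM. Cellular sphingolipids (Cer species, So, SM, HexCer) were quantified by LC/MS. Data are means ± SEM of at least six determinations, with experiments repeated twice. Significance was taken at p < 0.05.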

Acid ceramidase = target: T2, Acid ceramidase (Homo sapiens, UniProt Q13510); assay: Inhibition of human acid ceramidase using Rbm14-12 fluorogenic substrate incubated for 1 hr by fluorescence assay; conditions: read-out: IC50
T2 sequence (Q13510 whole entry): T1 sequence (whole entry)

[7] = Half life in mouse liver microsomes at 4.6 uM in presence of NADPH by LC/MS-MS analysis; format: ADME, Microsome
Method in brief: (§4)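 Kinetic aqueous solubility was measured in PBS, pH 7.4. Metabolic stability was measured as t1/2 in mouse plasma and mouse liver microsomes, with microsomal data also given as % compound remaining at 1 h. Values are means of at least two independent experiments, each in two technical replicates.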

[8] = target: T1, Acid ceramidase (Homo sapiens); assay: Inhibition of acid ceramidase in human SH-SY5Y cells assessed as intracellular accumulation of Cer (d18:1/16:0) at 10 uM incubated for 1 to 6 hrs by LC-MS analysis; format: cell-based; conditions: time 1-6 hrs; method in brief: as §1
[9] = target: T1, Acid ceramidase (Homo sapiens); assay: Inhibition of acid ceramidase in human SH-SY5Y cells assessed as intracellular accumulation of Cer (d18:0/16:0) at 10 uM incubated for 1 to 6 hrs by LC-MS analysis; format: cell-based; conditions: time 1-6 hrs; method in brief: as §1
[10] = Stability in mouse liver microsomes at 4.6 uM in presence of NADPH after 60 mins by LC/MS-MS analysis; format: ADME, Microsome; conditions: read-out: Stabilty; method in brief: as §4
[11] = Elimination half life in C57BL/6 mouse at 10 mg/kg, po measured up to 4 hrs by LC/MS-MS analysis; format: ADME, organism-based; conditions: in vivo; method in brief: as §2
[12] = AUC in C57BL/6 mouse at 10 mg/kg, po measured up to 4 hrs by LC/MS-MS analysis; format: ADME, organism-based; parameters: route oral, dose 10 mg/kg, time <=4; conditions: in vivo; method in brief: as §2
[13] = target: T1, Acid ceramidase (Homo sapiens); assay: Irreversible covalent inhibition of human acid ceramidase using N-lauroyl ceramide incubated for 1 hr by LC/MS analysis
[14] = target: T1, Acid ceramidase (Homo sapiens); assay: Inhibition of acid ceramidase in human SH-SY5Y cells assessed as intracellular accumulation of Cer (d18:0/16:0) at 1 to 10 uM incubated for 3 hrs by LC-MS analysis; format: cell-based; conditions: dose 1-10 µM; method in brief: as §3
SH-SY5Y [15] = assay: Effect on SM (d18:1/16:0) levels in human SH-SY5Y cells at 1 to 10 uM incubated for 3 hrs by LC-MS analysis; format: functional, cell-based; conditions: dose 1-10 µM; method in brief: as §3
[16] = target: T1, Acid ceramidase (Homo sapiens); assay: Inhibition of acid ceramidase in human SH-SY5Y cells assessed as intracellular accumulation of Cer (d18:1/16:0) at 1 to 10 uM incubated for 3 hrs by LC-MS analysis; format: cell-based; conditions: dose 1-10 µM; method in brief: as §3
[17] = target: T3, N-acylethanolamine-hydrolyzing acid amidase (Homo sapiens) (UniProt Q02083); assay: Inhibition of human NAAA up to 125 uM; conditions: dose microM <=125
T3 sequence (whole entry): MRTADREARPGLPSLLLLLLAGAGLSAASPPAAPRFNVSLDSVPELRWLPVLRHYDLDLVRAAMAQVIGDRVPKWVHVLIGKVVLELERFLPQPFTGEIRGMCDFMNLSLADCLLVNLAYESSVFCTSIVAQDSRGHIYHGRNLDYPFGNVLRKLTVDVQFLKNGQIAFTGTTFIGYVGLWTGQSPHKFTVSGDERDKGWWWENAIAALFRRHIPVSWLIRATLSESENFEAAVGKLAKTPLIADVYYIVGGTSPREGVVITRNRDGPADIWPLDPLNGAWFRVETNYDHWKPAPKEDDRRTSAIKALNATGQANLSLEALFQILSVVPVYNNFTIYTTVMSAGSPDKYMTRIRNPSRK

[18] = Kinetic solubility in pH 7.4 PBS buffer at 250 uM incubated for 1 hr by UPLC/MS analysis; format: physicochemical; conditions: read-out: Kinetic_solubility; method in brief: as §4
[19] = target: T1, Acid ceramidase (Homo sapiens); assay: Inhibition of acid ceramidase in human SH-SY5Y cells assessed as reduction in sphingosine level at 1 to 10 uM incubated for 3 hrs by LC-MS analysis; format: cell-based; conditions: dose 1-10 µM; method in brief: as §3
[20] = Volume of distribution at steady state in C57BL/6 mouse at 10 mg/kg, po measured up to 4 hrs by LC/MS-MS analysis; format: ADME, organism-based; conditions: in vivo
[21] = target: T1, Acid ceramidase (Homo sapiens); assay: Inhibition of acid ceramidase in human SH-SY5Y cells assessed as reduction in sphingosine level at 10 uM incubated for 1 to 6 hrs by LC-MS analysis; format: cell-based; conditions: time 1-6 hrs; method in brief: as §1
[22] = Half life in mouse plasma at 2 uM by LC/MS-MS analysis; format: ADME, cell-free; method in brief: as §4
[23] = Cmax in C57BL/6 mouse at 10 mg/kg, po measured up to 4 hrs by LC/MS-MS analysis; format: ADME, organism-based; parameters: route oral, dose 10 mg/kg, time <=4; conditions: in vivo; method in brief: as §2
[24] = Tmax in C57BL/6 mouse at 10 mg/kg, po measured up to 4 hrs by LC/MS-MS analysis; format: ADME, organism-based; conditions: in vivo; method in brief: as §2
[25] = Oral bioavailability in C57BL/6 mouse at 10 mg/kg measured up to 4 hrs by LC/MS-MS analysis; format: ADME, organism-based; conditions: in vivo; method in brief: as §2
[26] = target: T1, Acid ceramidase (Homo sapiens); assay: Inhibition of acid ceramidase in human SH-SY5Y cells assessed as reduction in sphingolipid levels at 1 to 10 uM incubated for 3 hrs by LC-MS analysis; format: cell-based; conditions: dose 1-10 µM; method in brief: as §3
[27] = Elimination half life in C57BL/6 mouse at 3 mg/kg, iv measured up to 4 hrs by LC/MS-MS analysis; format: ADME, organism-based; conditions: in vivo; method in brief: as §2
SH-SY5Y [28] = assay: Effect on HexCer (d18:1/16:0) levels in human SH-SY5Y cells at 10 uM incubated for 1 to 6 hrs by LC-MS analysis; format: functional, cell-based; conditions: time 1-6 hrs; method in brief: as §1

Q: Which results are given for `CCCCCNC(=O)n1cc(-c2ccc(F)cc2C2CCN(C)CC2)oc1=O`?
A: inhibition [1]: Tde; AUC [2]: 31978 ng·min/mL; Vdss [3]: 12.426 L/kg; CL/F [4]: 155 mL/min/kg; Activity (SH-SY5Y [5]): inactive; Activity (SH-SY5Y [6]): inactive; IC50 (Acid ceramidase): 129 nM; t1/2 [7]: > 1 h; inhibition [8]: Active; inhibition [9]: Active; remaining at 1 h, 4.6 µM [10]: 74%; beta t1/2 [11]: 2.45 h; AUC [12]: 42525 ng·min/mL; inhibition [13]: Active; inhibition [14]: Dose-dependent effect; Activity (SH-SY5Y [15]): inactive; inhibition [16]: Dose-dependent effect; inhibition [17]: inactive; solubility kinetic at 1 h, 250 µM [18]: > 250 µM; inhibition [19]: Dose-dependent effect; Vdss [20]: 32.877 L/kg; inhibition [21]: Active; t1/2 [22]: 1.83 h; Cmax [23]: 278 ng/mL; Tmax [24]: 0.5 h; F [25]: 40%; inhibition [26]: Dose-dependent effect; beta t1/2 [27]: 1.98 h; Activity (SH-SY5Y [28]): inactive
